Format in all cases: functional
In experiment [1] the test system is MCF7. As to the kind of experiment: Down regulation of KIAA1533 gene expression in human MCF7 cells at IC50 after 48 hrs by cDNA microarray technique relative to control. The procedure, abridged: (§1)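 Cells (8 × 10⁶) were cultured in DMEM with 10% heat-inactivated FBS at 37 °C under 5% CO₂. They were exposed for 48 h to compound at its IC₅₀, with DMSO-treated parallel cultures as controls (final DMSO ≤0.1% v/v). Total RNA was isolated by trizol/chloroform phase separation, RNeasy column cleanup and on-column DNase, then quantified by OD260/OD280. Expression was profiled by cDNA microarray relative to control.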

Experiment [2] has as its system MCF7. In words: Down regulation of AF086546 gene expression in human MCF7 cells at IC50 after 48 hrs by cDNA microarray technique relative to control. The procedure, abridged: (§2)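 8 × 10⁶ cells exposed 48 h to compound at its IC50 concentration; total RNA isolated with trizol/chloroform and RNeasy columns including on-column DNase step; RNA quantified by OD 260/280; DMSO-treated cultures as control.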

Experiment [3] concerns MCF7. In words: Down regulation of HLA-DOB gene expression in human MCF7 cells at IC50 after 48 hrs by cDNA microarray technique relative to control. In outline: as §1
For experiment [4], the system named is HT-29. In words: Upregulation of LOC283385 gene expression in human HT-29 cells at IC50 after 48 hrs by cDNA microarray technique relative to control.
Experiment [5] relates to HT-29. In words: Upregulation of C20orf40 gene expression in human HT-29 cells at IC50 after 48 hrs by cDNA microarray technique relative to control.
Experiment [6] concerns HT-29. As to the kind of experiment: Upregulation of AVIL gene expression in human HT-29 cells at IC50 after 48 hrs by cDNA microarray technique relative to control.
For experiment [7], the system named is HT-29. In words: Upregulation of TREM4 gene expression in human HT-29 cells at IC50 after 48 hrs by cDNA microarray technique relative to control.
Experiment [8] deals with HT-29. In words: Upregulation of HOXB8 gene expression in human HT-29 cells at IC50 after 48 hrs by cDNA microarray technique relative to control.
Experiment [9] relates to HT-29. In words: Down regulation of KCNJ16 gene expression in human HT-29 cells at IC50 after 48 hrs by cDNA microarray technique relative to control. The procedure, abridged:
as §1

Experiment [10] deals with HT-29. In words: Down regulation of MOG gene expression in human HT-29 cells at IC50 after 48 hrs by cDNA microarray technique relative to control.
The subject of experiment [11] is MCF7. In words: Upregulation of CR595826 gene expression in human MCF7 cells at IC50 after 48 hrs by cDNA microarray technique relative to control.
Experiment [12] relates to MCF7. As to the kind of experiment: Down regulation of GLIPR1 gene expression in human MCF7 cells at IC50 after 48 hrs by cDNA microarray technique relative to control. The procedure, abridged: as §1
Experiment [13] deals with HT-29. As to the kind of experiment: Down regulation of BAP1 gene expression in human HT-29 cells at IC50 after 48 hrs by cDNA microarray technique relative to control. In outline: as §2
The subject of experiment [14] is HT-29. In words: Down regulation of FLOT1 gene expression in human HT-29 cells at IC50 after 48 hrs by cDNA microarray technique relative to control. The procedure, abridged: as §1
Experiment [15] relates to HT-29. In words: Down regulation of MGC33637 gene expression in human HT-29 cells at IC50 after 48 hrs by cDNA microarray technique relative to control.
The subject of experiment [16] is HT-29. As to the kind of experiment: Down regulation of ANXA6 gene expression in human HT-29 cells at IC50 after 48 hrs by cDNA microarray technique relative to control. The procedure, abridged:
as §2

In experiment [17] the test system is HT-29. As to the kind of experiment: Down regulation of SNRP70 gene expression in human HT-29 cells at IC50 after 48 hrs by cDNA microarray technique relative to control.
The test system of experiment [18] is HT-29. As to the kind of experiment: Down regulation of HBZ gene expression in human HT-29 cells at IC50 after 48 hrs by cDNA microarray technique relative to control. In outline: as §1
The subject of experiment [19] is HT-29. In words: Down regulation of D4S234E gene expression in human HT-29 cells at IC50 after 48 hrs by cDNA microarray technique relative to control. The procedure, abridged:
as §2

Experiment [20] relates to HT-29. As to the kind of experiment: Down regulation of ACCN5 gene expression in human HT-29 cells at IC50 after 48 hrs by cDNA microarray technique relative to control. The procedure, abridged: as §2
The subject of experiment [21] is HT-29. As to the kind of experiment: Down regulation of FUS gene expression in human HT-29 cells at IC50 after 48 hrs by cDNA microarray technique relative to control. The procedure, abridged:
as §1

In experiment [22] the test system is HT-29. In words: Down regulation of PRP19 gene expression in human HT-29 cells at IC50 after 48 hrs by cDNA microarray technique relative to control.
The subject of experiment [23] is HT-29. In words: Down regulation of PRKAG1 gene expression in human HT-29 cells at IC50 after 48 hrs by cDNA microarray technique relative to control.
Experiment [24] deals with MCF7. As to the kind of experiment: Upregulation of UNQ739 gene expression in human MCF7 cells at IC50 after 48 hrs by cDNA microarray technique relative to control.
Experiment [25] deals with MCF7. In words: Upregulation of CITED1 gene expression in human MCF7 cells at IC50 after 48 hrs by cDNA microarray technique relative to control.
Experiment [26] concerns MCF7. In words: Upregulation of GPR132 gene expression in human MCF7 cells at IC50 after 48 hrs by cDNA microarray technique relative to control.
The subject of experiment [27] is MCF7. As to the kind of experiment: Down regulation of ZNF365 gene expression in human MCF7 cells at IC50 after 48 hrs by cDNA microarray technique relative to control.
Experiment [28] relates to MCF7. In words: Down regulation of FBXL7 gene expression in human MCF7 cells at IC50 after 48 hrs by cDNA microarray technique relative to control. The procedure, abridged:
as §1

The subject of experiment [29] is MCF7. As to the kind of experiment: Down regulation of CCT6B gene expression in human MCF7 cells at IC50 after 48 hrs by cDNA microarray technique relative to control. In outline: as §2
The subject of experiment [30] is MCF7. In words: Down regulation of RHAG gene expression in human MCF7 cells at IC50 after 48 hrs by cDNA microarray technique relative to control.
The test system of experiment [31] is HT-29. In words: Upregulation of PLOD2 gene expression in human HT-29 cells at IC50 after 48 hrs by cDNA microarray technique relative to control.
The subject of experiment [32] is HT-29. As to the kind of experiment: Upregulation of TP53INP1 gene expression in human HT-29 cells at IC50 after 48 hrs by cDNA microarray technique relative to control.
Experiment [33] relates to HT-29. In words: Down regulation of PRO1855 gene expression in human HT-29 cells at IC50 after 48 hrs by cDNA microarray technique relative to control.
For experiment [34], the system named is HT-29. As to the kind of experiment: Down regulation of RALGDS gene expression in human HT-29 cells at IC50 after 48 hrs by cDNA microarray technique relative to control.
Experiment [35] has as its system HT-29. As to the kind of experiment: Down regulation of KELCHL gene expression in human HT-29 cells at IC50 after 48 hrs by cDNA microarray technique relative to control. The procedure, abridged: as §1
Experiment [36] has as its system HT-29. In words: Down regulation of VPS18 gene expression in human HT-29 cells at IC50 after 48 hrs by cDNA microarray technique relative to control.
In experiment [37] the test system is HT-29. As to the kind of experiment: Down regulation of RXRB gene expression in human HT-29 cells at IC50 after 48 hrs by cDNA microarray technique relative to control.
The subject of experiment [38] is HT-29. As to the kind of experiment: Down regulation of PRKCABP gene expression in human HT-29 cells at IC50 after 48 hrs by cDNA microarray technique relative to control.

Data on two compounds can be found in ChEMBL document CHEMBL1821604, “Anticancer activity and cDNA microarray studies of a (RS)-1,2,3,5-tetrahydro-4,1-benzoxazepine-3-yl]-6-chloro-9H-purine, and an acyclic (RS)-O,N-acetalic 6-chloro-7H-purine” (Eur J Med Chem, 2011).

Each structure is given as a SMILES string.

Take `COC(CN(c1ccccc1CO)S(=O)(=O)c1ccccc1[N+](=O)[O-])n1cnc2ncnc(Cl)c21` (racemic): the “fold change (FC)” value was -2.09 in the experiment on MCF7 [1]; -2.14 with MCF7 [2]; -2.26 in the experiment with MCF7 [3]; 4.37 in the experiment on HT-29 [4]; 2.56 with HT-29 [5]; 2.46 in the experiment on HT-29 [6]. The “fold change (FC)” value is reported as 2.27 in the experiment with HT-29 [7]; 2.11 in the experiment with HT-29 [8]; -2.21 in the experiment on HT-29 [9]; -2.65 with HT-29 [10]; 2.04 in the experiment with MCF7 [11]; -2.12 with MCF7 [12].
Regarding `O=C(OCC1c2ccccc2-c2ccccc21)N1CC(n2cnc3c(Cl)ncnc32)OCc2ccccc21` (racemic), the “fold change (FC)” value is on record as -2.13 in the experiment on HT-29 [13]; -2.19 in the experiment on HT-29 [14]; -2.25 with HT-29 [15]; -2.27 in the experiment on HT-29 [16]; -2.78 in the experiment on HT-29 [17]; -2.84 with HT-29 [18]. The “fold change (FC)” value in the experiment with HT-29 [19] is given as -2.91; in the experiment on HT-29 [20], -2.98; with HT-29 [21], -2.99; with HT-29 [22] it was -3.33; in the experiment on HT-29 [23], -3.98; in the experiment with MCF7 [24], 4.07. Further, the “fold change (FC)” value is 2.73 with MCF7 [25]; 2.1 in the experiment with MCF7 [26]; 2 in the experiment with MCF7 [27]; -2.86 in the experiment on MCF7 [28]; -3.22 with MCF7 [29]; -6.26 in the experiment with MCF7 [30]. Moreover, the “fold change (FC)” value is on record as 2.76 in the experiment with HT-29 [31]; 2.58 in the experiment on HT-29 [32]; -2 in the experiment with HT-29 [33]; -2.01 in the experiment with HT-29 [34]; -2.02 in the experiment on HT-29 [35]; -2.04 in the experiment on HT-29 [36]. For the same compound, the entries for the “fold change (FC)” value in the experiment on HT-29 [37] and with HT-29 [38] were -2.1 and -2.13, respectively.
